In ChEMBL document CHEMBL3808360, “Discovery of Potent Non-Nucleoside Inhibitors of Dengue Viral RNA-Dependent RNA Polymerase from a Fragment Hit Using Structure-Based Drug Design” (J Med Chem, 2016):
Activity calls are given as the source filed them. The rule behind the calls is not given here.

What was measured:
[1] = Binding affinity to Dengue virus 3 NS5 RdRp by surface plasmon resonance analysis; design: species or system dengue virus type 3
Summary of the method: (§1)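 Blank reference cell. Compound run as a 7-point 2-fold series, typically from 200 µM, with zero-concentration subtraction. Flow 30 µL/min, 45 s contact, 60-600 s dissociation, run from low to high concentration.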

[2] = Inhibition of RdRp activity of Dengue virus 3 NS5; design: species or system dengue virus type 3
[3] = system: dengue virus type 1; experiment: Antiviral activity against Dengue virus 1 MY97-10245 infected in human A549 cells assessed as reduction in DENV envelope protein level after 48 hrs; format: functional, organism-based; conditions: MY97-10245, A549, 48 h
Summary of the method: (§2)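 A549 cells (~7×10^3/well) seeded in Ham's F-12K with 2% FBS, 1 mM L-glutamine and 1% penicillin-streptomycin, held overnight at 37°C, 5% CO₂. Infected at 24 h post-seeding (DENV1 MOI 0.5, DENV2 MOI 0.3, DENV3 MOI 1, DENV4 MOI 0.5). Compound added at once as a 10-point, 3-fold series, 0.5% DMSO final. Fixed at 48 h with 4% paraformaldehyde. Stained with Dylight 488-4G2 anti-envelope antibody and DRAQ5 nuclear stain. Envelope protein quantified by high-content imaging; EC₅₀ calculated.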

[4] = Inhibition of RdRp activity of Dengue virus 3 NS5 preincubated for 15 mins followed by RNA and NTP addition measured after 120 mins; design: species or system dengue virus type 3
[5] = Dissociation constant, pKa of the compound; format: physicochemical
[6] = system: dengue virus type 3; experiment: Antiviral activity against Dengue virus 3 MY05-34640 infected in human A549 cells assessed as reduction in DENV envelope protein level after 48 hrs; format: functional, organism-based; conditions: MY05-34640, A549, 48 h; summary of the method: as §2
[7] = Apparent permeability across apical to basolateral side in human Caco2 cells at pH 7.4; format: ADME, cell-based; conditions: Caco-2, pH 7.4
Summary of the method: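 Apical-to-basal Caco-2 permeability measured at pH 7.4.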

[8] = Cytotoxicity against human HepG2 cells; format: cell-based
[9] = Inhibition of RdRp activity of Dengue virus 2 NS5 preincubated for 15 mins followed by RNA and NTP addition measured after 120 mins; design: species or system dengue virus type 2
[10] = system: dengue virus type 4; experiment: Antiviral activity against Dengue virus 4 MY01-22713 infected in human A549 cells assessed as reduction in DENV envelope protein level after 48 hrs; format: functional, organism-based; conditions: MY01-22713, A549, 48 h; summary of the method: as §2
[11] = Lipophilicity, log D of the compound at pH 7.4; format: physicochemical; conditions: buffer
[12] = Inhibition of RdRp activity of Dengue virus 1 NS5 preincubated for 15 mins followed by RNA and NTP addition measured after 120 mins; design: species or system dengue virus type 1
[13] = Binding affinity to biotinylated Dengue virus 4 NS5 RdRp by surface plasmon resonance analysis; design: species or system dengue virus type 4; summary of the method: as §1
[14] = system: dengue virus type 2; experiment: Antiviral activity against Dengue virus 2 MY97-10340 infected in human A549 cells assessed as reduction in DENV envelope protein level after 48 hrs; format: functional, organism-based; conditions: MY97-10340, A549, 48 h; summary of the method: as §2
[15] = Inhibition of RdRp activity of Dengue virus 4 full length NS5 preincubated for 15 mins followed by RNA and NTP addition measured after 120 mins; design: species or system dengue virus type 4
Summary of the method: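 Reaction with 100 nM DENV4 full-length NS5 and 100 nM in vitro transcribed DENV4 mini-genome RNA template (575 nt, linked 5'-3' UTRs). NTPs: 20 µM each ATP, GTP and UTP plus 5 µM ATTO-CTP. Compound (two-fold series from 20 or 100 µM) preincubated with enzyme 15 min at room temperature. RNA/NTP mix added; run 120 min. Stopped with alkaline phosphatase stop buffer, 60 min. Fluorescence read at ex 422/em 566 nm. Duplicate wells; IC₅₀ from variable-slope sigmoidal fit.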

[16] = Binding affinity to Dengue virus 4 NS5 RdRp (274 to 900 residues) by ITC method; design: species or system dengue virus type 4
Summary of the method: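 DENV-4 RdRp (residues 274-900) at 30-50 µM in the cell, in 20 mM HEPES pH 7.0, 300 mM NaCl, 2 mM TCEP, DMSO matched to ligand. Ligand diluted from a 50 mM DMSO stock into the same buffer, typically 2.5 mM in the syringe. Run at 25°C: one 0.4 µl injection, then 15 × 2.6 µl. Heat of dilution into buffer subtracted.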

[17] = system: dengue virus type 3; experiment: Antiviral activity against Dengue virus 3 MY05-34640 infected in human A549 cells assessed as reduction in DENV envelope protein level up to 50 uM after 48 hrs; format: functional, organism-based; summary of the method: as §2
[18] = system: dengue virus type 4; experiment: Antiviral activity against Dengue virus 4 MY01-22713 infected in human A549 cells assessed as reduction in DENV envelope protein level up to 50 uM after 48 hrs; format: functional, organism-based; summary of the method: as §2
[19] = system: dengue virus type 1; experiment: Antiviral activity against Dengue virus 1 MY97-10245 infected in human A549 cells assessed as reduction in DENV envelope protein level up to 50 uM after 48 hrs; format: functional, organism-based; summary of the method: as §2
[20] = system: dengue virus type 2; experiment: Antiviral activity against Dengue virus 2 MY97-10340 infected in human A549 cells assessed as reduction in DENV envelope protein level up to 50 uM after 48 hrs; format: functional, organism-based; summary of the method: as §2
[21] = Inhibition of RdRp activity of Dengue virus 4 of NS5 preincubated with enzyme followed by RNA and NTP addition; design: species or system dengue virus type 4
[22] = Binding affinity to N-terminal AviTag Dengue virus 3 NS5 RdRp (263 to 900 residues) expressed in Escherichia coli BL21 cells by surface plasmon resonance analysis; design: species or system dengue virus type 3; summary of the method: as §1

Structure (SMILES): O=C(O)Cc1ccc(O)c(-c2ccccc2)c1
- Kd [1]: 200 µM
- IC50 [2]: 769 µM

Structure (SMILES): COc1cccc(S(=O)(=O)NC(=O)c2cc(-c3ccc(C#CCO)s3)c(OC)cc2OC)c1
- EC50 [3]: 1.8 µM
- IC50 [4]: 0.048 µM
- pKa [5]: 4.7
- EC50 [6]: 1.8 µM
- Papp A→B [7]: 39.1 nm/s
- CC50 [8]: > 50 µM
- IC50 [9]: 0.11 µM
- EC50 [10]: 1.8 µM
- logD [11]: 1.6
- IC50 [12]: 0.068 µM
- Kd [13]: 0.07 µM
- EC50 [14]: 2.3 µM

Structure (SMILES): COc1cc(C)c(-c2ncc[nH]2)cc1-c1ccc(C#CCO)s1
- pKa [5]: 6.6
- IC50 [15]: 44 µM
- logD [11]: 3.6

Structure (SMILES): O=C(O)Cc1cc(CC(=O)O)cc(-c2ccc(C#CCCO)s2)c1
- IC50 [15]: 29 µM
- Kd [16]: 34 µM

Structure (SMILES): COc1cc(C)c(C(=O)NS(C)(=O)=O)cc1-c1ccc(C#CCO)s1
- EC50 [3]: > 50 µM
- Activity [17]: inactive
- pKa [5]: 4
- EC50 [6]: > 50 µM
- Papp A→B [7]: 5 nm/s
- Activity [18]: inactive
- IC50 [15]: 0.34 µM
- Kd [16]: 2 µM
- EC50 [10]: > 50 µM
- logD [11]: 0.8
- Activity [19]: inactive
- Kd [13]: 0.12 µM
- Activity [20]: inactive
- EC50 [14]: > 50 µM

Structure (SMILES): N#Cc1ccc(-c2cc(CC(=O)O)cc(CC(=O)O)c2)s1
- IC50 [15]: 199 µM
- Kd [16]: 134 µM

Structure (SMILES): COc1ccc(CC(=O)O)cc1-c1ccccc1
- IC50 [21]: 734 µM
- Kd [22]: 613 µM

Structure (SMILES): O=C(O)Cc1cc(CC(=O)O)cc(-c2ccc(C#CCO)s2)c1
- IC50 [4]: 0.5 µM
- Papp A→B [7]: 5.1 nm/s
- IC50 [9]: 2.2 µM
- IC50 [12]: 0.3 µM

Structure (SMILES): COc1ccc(-c2nnn[nH]2)cc1-c1ccc(C#CCO)s1
- Papp A→B [7]: 13.9 nm/s
- IC50 [15]: 2.4 µM

Structure (SMILES): O=C(O)Cc1cc(CC(=O)O)cc(-c2ccc(Cl)s2)c1
- Kd [16]: 33 µM

Structure (SMILES): COc1cc(OC)c(-c2ccc(C#CCO)s2)cc1C(=O)NS(=O)(=O)c1ccccc1
- EC50 [3]: 15 µM
- pKa [5]: 4.8
- EC50 [6]: 7.3 µM
- Papp A→B [7]: 108 nm/s
- IC50 [15]: 0.25 µM
- EC50 [10]: 14 µM
- logD [11]: 1.5
- Kd [13]: 0.09 µM
- EC50 [14]: 37 µM

Structure (SMILES): COc1cc(C)c(S(=O)(=O)NC(C)=O)cc1-c1ccc(C#CCO)s1
- pKa [5]: 4.8
- IC50 [15]: 2.5 µM
- logD [11]: 0.78

Structure (SMILES): COc1cc(C)c(-c2noc(=O)[nH]2)cc1-c1ccc(C#CCO)s1
- pKa [5]: 5.5
- IC50 [15]: 3.2 µM
- logD [11]: 1.9

Structure (SMILES): COc1ccc(CC(=O)O)cc1-c1ccc(C#CCO)s1
- Papp A→B [7]: 27.3 nm/s
- IC50 [15]: 7.5 µM
- Kd [16]: 14 µM
- Kd [13]: 2.2 µM

Structure (SMILES): O=C(O)Cc1cc(CC(=O)O)cc(-c2ccc(Br)s2)c1
- IC50 [15]: 39 µM
- Kd [16]: 46 µM

Structure (SMILES): O=C(O)Cc1cc(CC(=O)O)cc(-c2cccc(Cl)c2)c1
- IC50 [15]: 141 µM

Structure (SMILES): O=C(O)Cc1cc(CC(=O)O)cc(-c2ccco2)c1
- IC50 [15]: 211 µM
- Kd [16]: 552 µM

Structure (SMILES): O=C(O)Cc1cc(CC(=O)O)cc(-c2ccccc2Cl)c1
- IC50 [15]: 192 µM

Structure (SMILES): COc1cccc(S(=O)(=O)NC(=O)c2cc(-c3ccc(C#CCO)s3)c(Cl)cc2OC)c1
- EC50 [3]: 6.8 µM
- pKa [5]: 3.8
- EC50 [6]: 5.5 µM
- IC50 [15]: 0.14 µM
- EC50 [10]: 7 µM
- logD [11]: 0.9
- Kd [13]: 0.01 µM
- EC50 [14]: 13 µM

Structure (SMILES): Cc1ccc(-c2cc(CC(=O)O)cc(CC(=O)O)c2)s1
- IC50 [15]: 96 µM

Structure (SMILES): O=C(O)Cc1cc(CC(=O)O)cc(-c2ccc(Cl)cc2)c1
- IC50 [15]: 62 µM

Structure (SMILES): O=C(O)Cc1cc(CC(=O)O)cc(-c2cccs2)c1
- IC50 [15]: 15 µM
- Kd [16]: 28 µM

Structure (SMILES): COc1cc(C)c(C(=O)NS(=O)(=O)c2ccccc2)cc1-c1ccc(C#CCO)s1
- EC50 [3]: 31 µM
- pKa [5]: 3.8
- EC50 [6]: 18 µM
- Papp A→B [7]: 5 nm/s
- IC50 [15]: 0.17 µM
- EC50 [10]: 41 µM
- logD [11]: 1.7
- EC50 [14]: 34 µM

Structure (SMILES): O=C(O)Cc1cc(CC(=O)O)cc(-c2ccccc2)c1
- IC50 [15]: 177 µM
- Kd [16]: 154 µM

Structure (SMILES): COc1ccc(C(=O)O)cc1-c1ccc(C#CCO)s1
- pKa [5]: 4.2
- IC50 [15]: 2.3 µM
- Kd [16]: 3.8 µM
- logD [11]: 0.79
- Kd [13]: 1.7 µM

Structure (SMILES): COc1cc(C)c(C(=O)O)cc1-c1ccc(C#CCO)s1
- Activity [17]: inactive
- pKa [5]: 4.2
- Activity [18]: inactive
- IC50 [15]: 0.53 µM
- Kd [16]: 1.6 µM
- logD [11]: 1.2
- Activity [19]: inactive
- Kd [13]: 0.11 µM
- Activity [20]: inactive
